Test results as given in ChEMBL document CHEMBL3098105, “7,7'-Diazaindirubin--a small molecule inhibitor of casein kinase 2 in vitro and in cells” (Bioorg Med Chem, 2014).
Calls of active or inactive are those of the source. The rule behind the calls is not given here.

Legend:
[1] = biological target: Serine/threonine-protein kinase MRCK beta (Homo sapiens) (UniProt Q9Y5S2); experiment: Inhibition of human MRCKbeta assessed as residual activity at 1 uM relative to control
[2] = biological target: Serine/threonine-protein kinase 17A (Homo sapiens) (UniProt Q9UEE5); experiment: Inhibition of human DRAK1 assessed as residual activity at 1 uM relative to control
Serine/threonine-protein kinase 17A (Homo sapiens), sequence (Q9UEE5 whole entry): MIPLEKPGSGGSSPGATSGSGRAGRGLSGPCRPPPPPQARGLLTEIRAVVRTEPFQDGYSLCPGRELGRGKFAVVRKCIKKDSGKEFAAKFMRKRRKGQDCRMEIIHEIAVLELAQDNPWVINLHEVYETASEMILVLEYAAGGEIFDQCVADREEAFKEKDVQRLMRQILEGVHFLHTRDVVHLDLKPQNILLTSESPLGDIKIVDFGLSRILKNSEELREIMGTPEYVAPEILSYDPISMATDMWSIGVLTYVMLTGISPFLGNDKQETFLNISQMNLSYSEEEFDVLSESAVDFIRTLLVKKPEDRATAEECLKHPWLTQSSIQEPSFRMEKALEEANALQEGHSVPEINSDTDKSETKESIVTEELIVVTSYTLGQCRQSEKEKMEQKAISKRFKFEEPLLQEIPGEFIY

[3] = biological target: Insulin-like growth factor 1 receptor (Homo sapiens) (UniProt P08069); experiment: Inhibition of human IGF-1R assessed as residual activity at 1 uM relative to control
[4] = biological target: Receptor-type tyrosine-protein kinase FLT3 (Homo sapiens) (UniProt P36888); experiment: Inhibition of human Flt3 assessed as residual activity at 1 uM relative to control
[5] = biological target: Mast/stem cell growth factor receptor Kit (Homo sapiens) (UniProt P10721); experiment: Inhibition of human cKit assessed as residual activity at 1 uM relative to control
Mast/stem cell growth factor receptor Kit (Homo sapiens), sequence (P10721 whole entry): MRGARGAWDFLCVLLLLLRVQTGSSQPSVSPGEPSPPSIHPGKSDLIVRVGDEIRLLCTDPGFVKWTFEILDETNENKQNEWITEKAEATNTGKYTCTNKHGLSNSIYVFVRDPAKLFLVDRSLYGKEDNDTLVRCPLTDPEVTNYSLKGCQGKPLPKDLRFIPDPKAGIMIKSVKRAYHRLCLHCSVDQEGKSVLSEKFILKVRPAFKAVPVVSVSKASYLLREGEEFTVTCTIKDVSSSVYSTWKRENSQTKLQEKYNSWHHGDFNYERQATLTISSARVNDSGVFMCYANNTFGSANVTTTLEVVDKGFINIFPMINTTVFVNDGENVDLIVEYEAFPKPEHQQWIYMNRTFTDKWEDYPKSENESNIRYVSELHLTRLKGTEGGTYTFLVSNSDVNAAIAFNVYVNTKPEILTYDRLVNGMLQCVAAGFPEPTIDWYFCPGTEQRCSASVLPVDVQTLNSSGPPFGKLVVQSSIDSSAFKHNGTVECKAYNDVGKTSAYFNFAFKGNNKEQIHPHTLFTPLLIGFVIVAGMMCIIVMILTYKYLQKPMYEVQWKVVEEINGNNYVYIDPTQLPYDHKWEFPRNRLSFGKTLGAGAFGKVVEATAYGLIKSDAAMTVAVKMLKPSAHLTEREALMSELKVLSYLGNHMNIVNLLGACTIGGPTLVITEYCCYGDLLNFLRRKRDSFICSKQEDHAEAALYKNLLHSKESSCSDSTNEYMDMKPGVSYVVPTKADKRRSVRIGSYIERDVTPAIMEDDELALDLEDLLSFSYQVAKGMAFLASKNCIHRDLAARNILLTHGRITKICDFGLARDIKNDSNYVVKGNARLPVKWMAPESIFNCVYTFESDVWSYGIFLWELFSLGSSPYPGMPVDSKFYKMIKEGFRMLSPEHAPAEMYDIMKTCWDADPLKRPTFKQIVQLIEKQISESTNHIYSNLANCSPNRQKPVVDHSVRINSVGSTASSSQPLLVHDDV

[6] = biological target: Serine/threonine-protein kinase SIK1 (Homo sapiens) (UniProt P57059); experiment: Inhibition of human SIK assessed as residual activity at 1 uM relative to control
[7] = biological target: cGMP-dependent protein kinase 1 (Homo sapiens) (UniProt Q13976); experiment: Inhibition of human PKG1beta assessed as residual activity at 1 uM relative to control
[8] = biological target: Receptor-interacting serine/threonine-protein kinase 2 (Homo sapiens) (UniProt O43353); experiment: Inhibition of human RIPK2 assessed as residual activity at 1 uM relative to control
Receptor-interacting serine/threonine-protein kinase 2 (Homo sapiens), sequence (O43353 whole entry): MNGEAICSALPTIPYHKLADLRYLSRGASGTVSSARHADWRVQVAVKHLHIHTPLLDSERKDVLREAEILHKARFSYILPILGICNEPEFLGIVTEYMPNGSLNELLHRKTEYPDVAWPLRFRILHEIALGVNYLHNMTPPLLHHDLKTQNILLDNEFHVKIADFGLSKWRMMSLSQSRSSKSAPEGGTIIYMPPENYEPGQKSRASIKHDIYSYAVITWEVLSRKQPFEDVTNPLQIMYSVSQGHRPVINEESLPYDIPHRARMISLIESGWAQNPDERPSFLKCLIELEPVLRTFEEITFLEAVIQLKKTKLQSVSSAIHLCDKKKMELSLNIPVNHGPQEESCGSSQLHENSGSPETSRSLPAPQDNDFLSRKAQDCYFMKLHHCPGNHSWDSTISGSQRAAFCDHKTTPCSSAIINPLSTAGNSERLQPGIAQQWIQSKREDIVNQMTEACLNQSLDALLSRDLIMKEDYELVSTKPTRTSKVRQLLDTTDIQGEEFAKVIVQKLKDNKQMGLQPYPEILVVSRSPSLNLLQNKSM

[9] = biological target: Myotonin-protein kinase (Homo sapiens) (UniProt Q09013); experiment: Inhibition of human DMPK assessed as residual activity at 1 uM relative to control
[10] = biological target: Interleukin-1 receptor-associated kinase 4 (Homo sapiens) (UniProt Q9NWZ3); experiment: Inhibition of human IRAK4 assessed as residual activity at 1 uM relative to control
[11] = biological target: CDK2/Cyclin A2 (Homo sapiens) (UniProt P24941+P20248); experiment: Inhibition of CDK2/CycA (unknown origin) assessed as residual activity at 1 uM relative to control; assay type: protein-complex assay
[12] = biological target: Mitogen-activated protein kinase kinase kinase 9 (Homo sapiens) (UniProt P80192); experiment: Inhibition of human MLK1 assessed as residual activity at 1 uM relative to control
[13] = biological target: SRSF protein kinase 1 (Homo sapiens) (UniProt Q96SB4); experiment: Inhibition of human SRPK1 assessed as residual activity at 1 uM relative to control
SRSF protein kinase 1 (Homo sapiens), sequence (Q96SB4 whole entry): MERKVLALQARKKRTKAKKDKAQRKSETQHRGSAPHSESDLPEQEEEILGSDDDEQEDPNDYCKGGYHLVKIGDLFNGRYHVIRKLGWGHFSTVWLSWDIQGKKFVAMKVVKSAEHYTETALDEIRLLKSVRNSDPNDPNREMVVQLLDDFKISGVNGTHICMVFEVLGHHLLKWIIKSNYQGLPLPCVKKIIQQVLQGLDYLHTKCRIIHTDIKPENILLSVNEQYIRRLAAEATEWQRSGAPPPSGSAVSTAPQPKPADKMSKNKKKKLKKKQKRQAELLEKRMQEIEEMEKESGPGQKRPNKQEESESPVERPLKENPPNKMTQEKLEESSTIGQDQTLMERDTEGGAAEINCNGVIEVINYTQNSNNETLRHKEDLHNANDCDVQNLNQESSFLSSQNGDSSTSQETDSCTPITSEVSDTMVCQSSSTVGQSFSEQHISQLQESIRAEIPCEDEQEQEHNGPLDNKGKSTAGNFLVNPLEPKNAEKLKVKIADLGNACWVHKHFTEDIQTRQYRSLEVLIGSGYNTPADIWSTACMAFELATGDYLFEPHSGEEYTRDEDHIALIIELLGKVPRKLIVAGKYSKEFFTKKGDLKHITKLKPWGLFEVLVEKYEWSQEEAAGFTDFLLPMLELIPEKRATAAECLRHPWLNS

[14] = biological target: Cyclin-dependent kinase 1/cyclin B1 (Homo sapiens) (UniProt P06493+P14635); experiment: Inhibition of CDK1/CycB1 (unknown origin) assessed as residual activity at 10 uM relative to control; assay type: protein-complex assay
[15] = biological target: ALK tyrosine kinase receptor (Homo sapiens) (UniProt Q9UM73); experiment: Inhibition of human ALK assessed as residual activity at 1 uM relative to control
ALK tyrosine kinase receptor (Homo sapiens), sequence (Q9UM73 19-1620 limits assumed): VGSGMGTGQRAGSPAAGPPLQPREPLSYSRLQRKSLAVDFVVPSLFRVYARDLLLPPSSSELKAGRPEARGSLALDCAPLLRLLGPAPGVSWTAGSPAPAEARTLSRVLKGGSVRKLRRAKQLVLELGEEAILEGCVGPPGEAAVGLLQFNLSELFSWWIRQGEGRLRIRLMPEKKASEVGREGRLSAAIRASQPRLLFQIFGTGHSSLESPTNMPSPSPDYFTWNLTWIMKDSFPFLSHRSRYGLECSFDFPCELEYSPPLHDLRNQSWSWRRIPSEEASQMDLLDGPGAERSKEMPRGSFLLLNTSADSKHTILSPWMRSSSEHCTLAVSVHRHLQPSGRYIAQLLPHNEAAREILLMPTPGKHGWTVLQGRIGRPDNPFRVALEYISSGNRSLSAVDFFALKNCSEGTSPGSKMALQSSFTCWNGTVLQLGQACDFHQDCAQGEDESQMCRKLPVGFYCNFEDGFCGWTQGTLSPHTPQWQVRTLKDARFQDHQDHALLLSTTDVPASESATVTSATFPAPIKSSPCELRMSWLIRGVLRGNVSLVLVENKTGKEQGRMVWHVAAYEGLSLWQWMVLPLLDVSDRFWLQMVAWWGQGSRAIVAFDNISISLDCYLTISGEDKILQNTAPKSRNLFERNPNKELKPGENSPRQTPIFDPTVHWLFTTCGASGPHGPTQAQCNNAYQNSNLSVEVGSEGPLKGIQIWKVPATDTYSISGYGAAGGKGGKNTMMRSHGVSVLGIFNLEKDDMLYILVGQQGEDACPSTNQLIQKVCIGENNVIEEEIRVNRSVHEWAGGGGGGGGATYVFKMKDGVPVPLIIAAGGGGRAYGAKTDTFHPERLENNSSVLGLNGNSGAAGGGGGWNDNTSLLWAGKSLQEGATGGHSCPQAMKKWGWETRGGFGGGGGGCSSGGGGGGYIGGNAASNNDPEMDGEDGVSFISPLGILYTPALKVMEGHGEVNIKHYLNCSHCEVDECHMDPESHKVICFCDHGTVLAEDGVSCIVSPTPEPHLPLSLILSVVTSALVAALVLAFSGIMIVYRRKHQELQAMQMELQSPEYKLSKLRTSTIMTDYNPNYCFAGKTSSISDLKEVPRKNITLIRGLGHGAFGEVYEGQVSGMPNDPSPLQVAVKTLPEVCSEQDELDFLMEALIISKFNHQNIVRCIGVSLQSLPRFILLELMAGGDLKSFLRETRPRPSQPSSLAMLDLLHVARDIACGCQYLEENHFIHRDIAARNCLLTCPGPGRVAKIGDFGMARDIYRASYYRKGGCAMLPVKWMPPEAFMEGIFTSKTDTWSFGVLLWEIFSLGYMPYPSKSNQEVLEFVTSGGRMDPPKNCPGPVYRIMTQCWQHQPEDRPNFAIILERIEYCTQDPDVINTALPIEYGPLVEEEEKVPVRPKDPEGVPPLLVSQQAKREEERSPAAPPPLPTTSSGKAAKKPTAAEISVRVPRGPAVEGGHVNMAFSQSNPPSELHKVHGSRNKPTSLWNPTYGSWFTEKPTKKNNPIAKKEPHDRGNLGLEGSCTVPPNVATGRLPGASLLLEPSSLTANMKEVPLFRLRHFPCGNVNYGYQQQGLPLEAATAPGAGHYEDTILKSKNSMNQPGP

[16] = biological target: Platelet-derived growth factor receptor alpha (Homo sapiens) (UniProt P16234); experiment: Inhibition of PDGFR-alpha (unknown origin) assessed as residual activity at 10 uM relative to control
[17] = biological target: Tyrosine-protein kinase Fgr (Homo sapiens) (UniProt P09769); experiment: Inhibition of FGR (unknown origin) assessed as residual activity at 1 uM relative to control
MCF7 [18] = experiment: Cell cycle arrest in human MCF7 cells assessed as accumulation at sub-G1 phase at 0.25 uM after 24 hrs using propidium iodide staining by FACS analysis (reference value: 0.17%); assay type: functional
SW-620 = experiment: Antiproliferative activity against human SW620 cells after 3 days by sulforhodamine B assay; assay type: functional; settings: SW-620, 72 h
MCF7 [19] = experiment: Induction of late stage apoptosis in human MCF7 cells expressing CK2 at 0.25 to 4 uM after 24 hrs using propidium iodide/annexin V staining by FACS analysis; assay type: functional, cell-based
Outline: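 MCF7 cells were then treated for 24 h, stained with FITC-annexin V in HEPES pH 7.4 binding buffer with 1.8 mM CaCl2 (15 min, dark, room temperature), then with PI (10 min), and analysed by FACS.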

OVCAR-3 = experiment: Antiproliferative activity against human OVCAR3 cells after 3 days by sulforhodamine B assay; assay type: functional; settings: OVCAR-3, 72 h
Outline: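 Tested in the NCI 60 cell line panel. GI50 is the concentration giving 50% inhibition of cell growth, and values are the mean of two series of tests.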

[20] = biological target: Macrophage-stimulating protein receptor (Homo sapiens) (UniProt Q04912); experiment: Inhibition of human Ron assessed as residual activity at 1 uM relative to control
[21] = biological target: Dual specificity mitogen-activated protein kinase kinase 7 (Homo sapiens) (UniProt O14733); experiment: Inhibition of human MKK7beta assessed as residual activity at 1 uM relative to control
[22] = biological target: BDNF/NT-3 growth factors receptor (Homo sapiens) (UniProt Q16620); experiment: Inhibition of human TrkB assessed as residual activity at 1 uM relative to control
BDNF/NT-3 growth factors receptor (Homo sapiens), sequence (Q16620 32-822 limits assumed): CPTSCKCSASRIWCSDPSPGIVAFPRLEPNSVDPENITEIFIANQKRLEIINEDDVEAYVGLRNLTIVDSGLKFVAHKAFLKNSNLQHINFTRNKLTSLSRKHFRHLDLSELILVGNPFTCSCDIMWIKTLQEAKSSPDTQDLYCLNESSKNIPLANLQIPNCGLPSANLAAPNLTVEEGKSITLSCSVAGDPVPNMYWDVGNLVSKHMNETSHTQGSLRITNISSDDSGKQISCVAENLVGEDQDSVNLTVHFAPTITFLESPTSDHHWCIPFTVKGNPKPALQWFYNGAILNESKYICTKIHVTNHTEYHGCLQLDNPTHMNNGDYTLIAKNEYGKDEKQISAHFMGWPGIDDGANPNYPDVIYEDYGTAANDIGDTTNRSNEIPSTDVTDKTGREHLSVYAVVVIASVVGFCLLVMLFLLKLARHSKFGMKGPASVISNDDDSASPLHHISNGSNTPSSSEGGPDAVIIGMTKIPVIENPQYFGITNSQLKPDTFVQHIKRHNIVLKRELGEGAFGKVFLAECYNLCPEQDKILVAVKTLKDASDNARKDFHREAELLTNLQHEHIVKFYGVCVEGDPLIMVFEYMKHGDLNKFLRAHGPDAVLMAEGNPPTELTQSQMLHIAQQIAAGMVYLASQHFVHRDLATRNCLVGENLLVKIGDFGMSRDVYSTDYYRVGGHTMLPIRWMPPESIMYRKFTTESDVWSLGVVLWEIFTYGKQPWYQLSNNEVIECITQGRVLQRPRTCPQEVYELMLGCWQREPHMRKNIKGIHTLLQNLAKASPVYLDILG

[23] = biological target: Serine/threonine-protein kinase TAO3 (Homo sapiens) (UniProt Q9H2K8); experiment: Inhibition of human TAO3 assessed as residual activity at 1 uM relative to control
[24] = biological target: Mitogen-activated protein kinase kinase kinase 5 (Homo sapiens) (UniProt Q99683); experiment: Inhibition of human ASK1 assessed as residual activity at 1 uM relative to control
[25] = biological target: Proto-oncogene tyrosine-protein kinase ROS (Homo sapiens) (UniProt P08922); experiment: Inhibition of human Ros assessed as residual activity at 1 uM relative to control
[26] = biological target: Tyrosine-protein kinase Mer (Homo sapiens) (UniProt Q12866); experiment: Inhibition of human Mer assessed as residual activity at 1 uM relative to control
HT-29 = experiment: Antiproliferative activity against human HT-29 cells after 3 days by SRB assay; assay type: functional, cell-based; settings: HT-29, 72 h
Outline: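 Cells grown at 37 °C, 5% CO2, with 10% heat-inactivated FBS: LXFL529L in RPMI 1640, MCF7 and HT29 in DMEM. Seeded, allowed 24 h growth, then exposed to the drug at various concentrations for 3 days in serum medium. Fixed with TCA for 1 h at 4 °C, stained with 0.4% SRB, eluted in 10 mM Tris pH 10.5, read at 570 nm as % T/C. IC50 taken from dose–response curves of at least three independent experiments.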

[27] = biological target: Death-associated protein kinase 2 (Homo sapiens) (UniProt Q9UIK4); experiment: Inhibition of human DAPK2 assessed as residual activity at 1 uM relative to control
[28] = biological target: SRSF protein kinase 3 (Homo sapiens) (UniProt Q9UPE1); experiment: Inhibition of human MSSK1 assessed as residual activity at 1 uM relative to control
TK-10 = experiment: Antiproliferative activity against human TK10 cells after 3 days by sulforhodamine B assay; assay type: functional; settings: TK-10, 72 h
[29] = biological target: Cyclin-dependent kinase 2/cyclin E1 (Homo sapiens) (UniProt P24864+P24941); experiment: Inhibition of CDK2/CycE (unknown origin) assessed as residual activity at 10 uM relative to control; assay type: protein-complex assay
[30] = biological target: Tyrosine-protein kinase ITK/TSK (Homo sapiens) (UniProt Q08881); experiment: Inhibition of human Itk assessed as residual activity at 1 uM relative to control

In the case of `O=C1Nc2ncccc2/C1=C1/Nc2ncccc2C1=O`, the Activity [1] is reported as 102%, the Activity [2] is reported as 99% and the Activity [3] is reported as 112%. It also gave an Activity [4] of 69%, an Activity [5] of 83% and an Activity [6] of 32%. The Activity [7] was 90%, the Activity [8] was 85% and the Activity [9] was 95%. The Activity [10] was 93%, the Activity [11] was 116% and the Activity [12] was 61%. The Activity [13] was 92%, the Activity [14] was 89% and the Activity [15] was 97%. The Activity [16] was 88%, the Activity [17] was 95% and the Activity (MCF7 [18]) was 0.17%. The GI50 (SW-620) was 1410 nM, the Activity (MCF7 [19]) was “Active” and the GI50 (OVCAR-3) was 289 nM. For the same compound, the Activity [20] was 101%, the Activity [21] was 103% and the Activity [22] was 105%. For the same compound, the Activity [23] was 96%, the Activity [24] was 136% and the Activity [25] was 102%. For the same compound, the Activity [26] was 95%, the IC50 (HT-29) was 2000 nM and the Activity [27] was 114%. It also gave an Activity [28] of 73%, a GI50 (TK-10) of 2270 nM and an Activity [29] of 77%. For the same compound, the Activity [30] was 106%.
